Test results as given in PubChem BioAssay AID1899 (The Scripps Research Institute Molecular Screening Center, 2009).
The whole screen tested about 300,000 compounds, of which about 1,000 (0.33%) were called active. Shown is part of a subset that was picked to be rich in actives. Values without a mark were called inactive.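 How the source made its calls: active means inhibition above the mean of all tested compounds plus 3 SD, set per screening campaign (cut at about 45% in these data); inactive means the rest.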

The molecules below were run on HCV core protein (residues 1-106) dimerization (assay: blockers of core106 self-association – biochemical, TR-FRET, high-throughput, primary screen (AID 1899)). Conditions: TR-FRET GST/Flag-core106 dimerization, 1536-well; at 5 µM; stronger effect = higher value.
Outline: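 Assay system: GST-tagged and Flag-tagged HCV core protein residues 1-106 / Times: compound-protein-antibody incubation 4 h at 22.5 °C / Signal: time-resolved FRET, ex 340 nm, em 617 and 671 nm / Evaluation: % inhibition based on acceptor/donor emission ratio / Benchmarks: wells lacking GST-core106 and wells with excess unlabelled core106 / Repeats: singlicate, one well per compound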

SMILES | inhibition
CCC(Cc1ccccc1)NS(=O)(=O)c1ccc2c(c1)NC(=O)CS2 (stereo not drawn) | 6.21%
CCn1cc(/C=C(\NC(=O)c2cc(OC)c(OC)c(OC)c2)C(=O)N2CCN(C)CC2)c2ccccc21 | -12.2%
O=C(Nc1ccc(S(=O)(=O)Nc2nccs2)cc1)c1cc(=O)[nH]c2ccccc12 | 2.23%
CCN1C(=NCCc2cccnc2)N[C@@H](c2ccccc2)[C@H](C(=O)OC)[C@H]1C | 8.18%
Cc1ccc(N=C2NC(=O)/C(=C/C=C/c3ccco3)S2)cc1C | 61.8% (active)
Cc1nn(CC(=O)Nc2nc3ccccc3s2)c(C)c1[N+](=O)[O-] | -2.22%
O=c1nc2s/c(=C\c3ccco3)c(=O)n2nc1Cc1ccccc1 | 22.3%
Cc1ccc(C)c(OCCC(=O)Nc2cccc(S(=O)(=O)N3CCCC3)c2)c1 | -2.89%
O=C(CSc1nnc(-c2ccc([N+](=O)[O-])cc2)o1)Nc1ccccn1 | -13.9%
COc1ccc(/C=N\NC(=O)c2sc(N)nc2C)cc1OC | 1.3%
CN(c1ccccc1)c1ccc(/C=c2\s/c(=C(/C#N)C(=O)C(C)(C)C)n(Cc3ccco3)c2=O)cc1 | 63.2% (active)
CCOC(=O)CSC1=C(C#N)C(c2sccc2C)CC(=O)N1 (stereo not drawn) | 6.38%
Cc1nc2c(c(C)nn2-c2ccccc2)c(C)c1C | -4.33%
Cc1ccc(NC(=O)c2c(NC(=O)CCC(=O)O)sc3c2CCCCC3)cc1 | 47.6% (active)
COc1cc(-c2cc(C(=O)OCC(=O)Nc3ccc4c(c3)OCO4)c3ccccc3n2)cc(OC)c1OC | 46.1% (active)
CCOC(=O)CSc1nc2ccc(C)cc2n2cnnc12 | -1.27%
CN(C(=O)CC1C(=O)NCCN1Cc1ccc(F)cc1Cl)C1CCCCC1 (stereo not drawn) | -6.47%
O=C(N=C1SC2CS(=O)(=O)CC2N1c1cc(Cl)ccc1Cl)C1CC1 (stereo not drawn) | -2.57%
O=C1CN(C(=O)COc2c(Cl)cccc2Cl)c2ccccc2N1 | 1.42%
CCOC(=O)N1CCN(C(=O)CSc2nc(C)nc3c2c(=O)n(C)c(=O)n3C)CC1 | -1.3%
CN(C)c1ccc(C(=S)N2CCN(C(=S)Nc3ccc(Cl)cc3)CC2)cc1 | 13%
CCn1c(C)c(C)c2cc(C(=O)N3CCN(c4cccc(C)c4C)CC3)ccc21 | 18%

SMILES | inhibition
Cc1ccc(CSCC2Nc3ccc(C(=O)N4CCN(c5ccc(F)cc5)CC4)cc3NC2=O)cc1 (stereo not drawn) | 67% (active)
Cn1c2ccccc2c(=O)c2c(=O)n(Cc3ccco3)c(COc3ccccc3)nc21 | 47.9% (active)
O=C1COc2ccc(NC(=O)N3CCN(c4ccc(F)cc4)CC3)cc2N1 | -3.43%
Cc1ccc(C(=O)c2c(NC(=O)c3ccncc3)sc3c2CCCC3)cc1 | -2.83%
CC(=O)c1ccc(S(=O)(=O)NC2CC(=O)N(c3ccc4c(c3)OCCO4)C2)cc1 (stereo not drawn) | 0.9%
Cc1cc(C)n(CCNC(=O)CC2C(=O)NCCN2Cc2ccc(C)o2)n1 (stereo not drawn) | 2.72%
C=CCN1C=C2C(=O)C(C)(OC(=O)CCc3ccccc3)C(=O)C=C2C=C1c1ccc(C#N)cc1 (stereo not drawn) | 49% (active)
Cc1nnc(SC(C(=O)Nc2cc(Cl)cc(Cl)c2)c2ccccc2)[nH]c1=O (stereo not drawn) | 4.94%
CC(C)c1ccc(C2C(C(=O)c3ccco3)=C(O)C(=O)N2CC2CCCO2)cc1 (stereo not drawn) | -4.24%
Cc1noc(/C=C/c2ccco2)c1S(=O)(=O)N1CCC(C(=O)Nc2ccc(Cl)cn2)CC1 | 9.46%
O=C(Cc1coc2ccc3ccccc3c12)NCc1cccs1 | 10.5%
CN(C(=O)COC(=O)c1nc(Cl)ccc1Cl)C1CCS(=O)(=O)C1 (stereo not drawn) | 5.01%
COc1ccc2c(CN3CCN(S(=O)(=O)c4cccs4)CC3)cc(=O)oc2c1 | 11.7%
Cn1nnnc1SCC(=O)N1CCN(C(c2ccccc2)c2ccccc2)CC1 | 2.43%
Cc1ccc(S(=O)(=O)N2CCC(C(=O)NCC3CCCO3)CC2)cc1 (stereo not drawn) | 4.25%
CCn1cc(C(=O)N2CC(C)CC(C)C2)c(=O)c2cc(S(=O)(=O)N3CCCC3)ccc21 (stereo not drawn) | -3.07%
Fc1cccc(Cl)c1CSc1ccc(-c2ccco2)nn1 | 19.9%
CCC(C)(C)n1nnnc1CN1CCN(c2nc3ccc(C)cc3cc2C#N)CC1 | 20.6%
COc1ccc(N2CCN(C(=O)CSc3nnc4ncccn34)CC2)cc1 | -2.8%
Cc1ccc(S(=O)Cc2ccc(C(=O)N3CCN(C4CCCCC4)CC3)o2)cc1 (stereo not drawn) | 2.42%
CCCc1nc2c(c(=O)c3ccccc3n2C)c(=O)n1C1CCCCCC1 | 10.2%
Cn1cccc1C(=O)NC(=O)COC(=O)Cc1coc2ccc3ccccc3c12 | 60.3% (active)

SMILES | inhibition
Cc1cc(C(=O)N/N=C/c2ccc(O)c([N+](=O)[O-])c2)c(C)n1-c1ccc(F)cc1 | 70.4% (active)
CC(C)(C)n1nnnc1C(c1ccccc1F)N1CCN(C(=O)c2ccco2)CC1 (stereo not drawn) | -2.83%
COc1ccc(S(=O)(=O)N2CCOC23CCN(S(=O)(=O)c2ccc([N+](=O)[O-])cc2)CC3)cc1 | 7.35%
Cc1cccc(C(=O)OC(C)C(=O)NC2CCCc3ccccc32)c1O (stereo not drawn) | -6.15%
COCCN1C=C2C(=O)C(C)(OC(=O)C3CCCC3)C(=O)C=C2C=C1c1ccsc1 (stereo not drawn) | -6.55%
CC(C)c1ccc(N2CC(C(=O)Nc3nccs3)CC2=O)cc1 (stereo not drawn) | 3.92%
O=C(CCCN1C(=O)/C(=C\c2ccccc2)SC1=S)Nc1ccccc1O | 1.56%
CC(=O)c1ccc(S(=O)(=O)N2CCC3(CC2)OCCO3)cc1 | -8.35%
O=C(NCC(c1cccs1)N1CCOCC1)c1cc(-c2ccccn2)nc2ccccc12 (stereo not drawn) | 0.32%
CS(=O)(=O)C1=NN2C(=N)/C(=C\c3ccc(OCCOc4ccccc4)cc3)C(=O)N=C2S1 | 18.8%
CC(=O)c1ccc(S(=O)(=O)N2CCN(c3nc4c(C)c(C)ccc4cc3C#N)CC2)cc1 | 60.9% (active)
Cc1ccc(C(=O)O)cc1-c1ccc(/C=C2\SC(=O)N(CC(=O)Nc3ccc4c(c3)OCO4)C2=O)o1 | 4.8%
CN(NC(=O)C1CC(=O)N(c2ccccc2)C1)C1=NS(=O)(=O)c2ccccc21 (stereo not drawn) | 1.86%
Cc1ccc(-n2ncc3c2CC(C)(C)CC3NC(=O)CCc2cnn(C)c2)cc1 (stereo not drawn) | -3.34%
Cc1ccc(C(=O)c2coc3ccc(O)c(CN(C)C)c23)cc1 | -5.01%
O=C(CN1CCN(S(=O)(=O)/C=C/c2ccccc2)CC1)NC(=O)NCc1ccco1 | 47.9% (active)
Cc1cc(/C=C2/C(=N)N3C(=NC2=O)SN=C3S(C)(=O)=O)c(C)n1-c1ccccc1 | 18.8%
CCCn1c(O)c(CN2CCCC(C)C2)c(C)c(C#N)c1=O (stereo not drawn) | -8.8%
CCNC(=O)c1sccc1-n1cccc1 | 0.55%
CN1C/C(=C/c2cccs2)C(=O)/C(=C\c2cccs2)C1 | 6.47%
COc1cccc(NC(=O)c2ccccc2N(Cc2ccccc2)S(C)(=O)=O)c1 | 1.86%
CC(C)NC(=O)NC(=O)COC(=O)c1ccc(NC(=O)CC#N)cc1 | -2.82%

SMILES | inhibition
Cc1cc2c(cc1C)N(C(=O)CN1C(=O)c3ccccc3C1=O)C(C)(C)c1ssc(=S)c1-2 | 20.8%
Cc1ccc(S(=O)(=O)N/N=C\c2cc3c(cc2[N+](=O)[O-])OCO3)cc1 | 2.28%
Clc1ccccc1CSc1nnc(-c2ccco2)c(-c2ccco2)n1 | 60.8% (active)
CC(C(=O)N=Nc1c(O)n(C)c2ccc(Br)cc12)n1cnc2ccccc2c1=O (stereo not drawn) | 11.6%
COCCNC(=O)Nc1ccc2nc(-c3ccco3)c(-c3ccco3)nc2c1 | 83.7% (active)
COc1ccc(OCC(=O)Nc2nnc(-c3ccco3)s2)cc1 | 54.1% (active)
CSC1=N/C(=C\C=C\c2cccs2)C(=O)S1 | 60.2% (active)
CCOC(=O)C1CSC(CC(=O)Nc2ccc(OCC)cc2)C(=O)N1 (stereo not drawn) | -5.22%
Cc1nn(-c2ccccc2)c2c1C(c1ccc(F)cc1)C(C#N)=C(N)O2 (stereo not drawn) | -4.93%
COc1ccc2nc(SCc3ccccc3)nc(C)c2c1 | -8.86%
Cc1ccc(/C=C(\C#N)C(=O)Nc2cccc3ncccc23)o1 | 64.5% (active)
COC(=O)CCCC1=CC2=CC(=O)C(C)(OC(=O)c3cccs3)C(=O)C2=CN1CC1CC1 (stereo not drawn) | -6.02%
CCOc1ccc(-c2nnn(CC(=O)N3CCN(c4ccc(OC)cc4)CC3)n2)cc1OCC | 7.89%
O=C(Nc1ccc(-n2ccnc2P(=O)(O)c2ccccc2)cc1)c1ccccc1Br | 3.36%
COC(=O)C1=C(C)NC2=C(C(=O)c3ccccc32)C1c1ccc(-c2ccc(C(=O)O)cc2)o1 (stereo not drawn) | 5.77%
O=C(O)Cc1sc(-c2ccccc2)nc1-c1cccs1 | 5.73%
O=C(O)CCCC(=O)N1N=C(c2ccco2)CC1c1ccco1 (stereo not drawn) | -3.41%
CN(C)/C(CN1CCCCC1)=C1\N=C(c2ccccc2)OC1=O | -2.51%
O=c1cc(O)nc(SCc2ccccc2Cl)[nH]1 | -5.09%
COc1cccc2c(C)c(C(=O)O)[nH]c12 | 52.9% (active)
COc1cc(OC)c(C(=S)N2CCCC2)cc1OC | 4.43%
Cc1ccc(-c2cc(C(=O)N/N=C/C=C/c3ccco3)c3ccccc3n2)cc1C | 68.2% (active)
